Type in all cases: ADME, organism-based, Macaca mulatta
A short description of data set [1]: Drug level in normal rhesus monkey thalamus assessed as standard uptake value at 81.2 MBq, iv after 145 mins by microPET. The settings on record: in vivo.
Data set [2] in a line: Drug level in normal rhesus monkey parietal cortex assessed as standard uptake value at 81.2 MBq, iv after 47.5 mins by microPET. The settings on record: in vivo.
Data set [3] can be described thus: Drug level in normal rhesus monkey white matter assessed as standard uptake value at 81.2 MBq, iv after 3.5 mins by microPET. The note with it: in vivo.
Data set [4] can be described thus: Drug level in normal rhesus monkey white matter assessed as standard uptake value at 81.2 MBq, iv after 8 mins by microPET. The note with it: in vivo.
A short description of data set [5]: Drug level in normal rhesus monkey frontal cortex assessed as standard uptake value at 81.2 MBq, iv after 105 mins by microPET. The note with it: in vivo, 1.75 h. Summed up: (§1)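 Single normal rhesus monkey; each tracer given iv via the vena saphena, with 1 day between tracer injections. Dynamic μPET ran 180 min (5×60 s, 5×120 s, 9×300 s, 12×600 s). Images were reconstructed by filtered back projection with a RAMP filter. Regional time-activity curves were expressed as SUV.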

Data set [6] in a line: Drug level in normal rhesus monkey cerebellum assessed as standard uptake value at 81.2 MBq, iv after 22.5 mins by microPET. The settings on record: in vivo, 0.375 h. Summed up:
(§2)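 One normal rhesus monkey, each tracer given iv via the vena saphena (81.2, 96.3 or 109.4 MBq), with 1 day between tracer injections. Dynamic brain μPET over 180 min used frames of 5 × 60 s, 5 × 120 s, 9 × 300 s and 12 × 600 s. Images were reconstructed by filtered back projection with a RAMP filter. Regional time-activity curves were expressed as SUV.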

Data set [7] is described as follows: Drug level in normal rhesus monkey cerebellum assessed as standard uptake value at 81.2 MBq, iv after 27.5 mins by microPET. The note with it: in vivo. Summed up:
as §2

Data set [8] in a line: Drug level in normal rhesus monkey cerebellum assessed as standard uptake value at 81.2 MBq, iv after 47.5 mins by microPET. The settings on record: in vivo. Summed up: as §2
Data set [9] is described as follows: Drug level in normal rhesus monkey frontal cortex assessed as standard uptake value at 81.2 MBq, iv after 1.5 mins by microPET. The note with it: in vivo, 0.025 h. Summed up:
as §1

Data set [10] in a line: Drug level in normal rhesus monkey frontal cortex assessed as standard uptake value at 81.2 MBq, iv after 22.5 mins by microPET. The note with it: in vivo, 0.375 h.
The nature of data set [11]: Drug level in normal rhesus monkey thalamus assessed as standard uptake value at 96.3 MBq, iv after 17.5 mins by microPET. The settings on record: in vivo.
Data set [12] can be described thus: Drug level in normal rhesus monkey thalamus assessed as standard uptake value at 96.3 MBq, iv after 47.5 mins by microPET. The note with it: in vivo.
The nature of data set [13]: Drug level in normal rhesus monkey thalamus assessed as standard uptake value at 96.3 MBq, iv after 52.5 mins by microPET. The note with it: in vivo, 0.875 h.
The nature of data set [14]: Drug level in normal rhesus monkey pons assessed as standard uptake value at 96.3 MBq, iv after 12 mins by microPET. The settings on record: in vivo, 0.2 h.
A short description of data set [15]: Drug level in normal rhesus monkey pons assessed as standard uptake value at 96.3 MBq, iv after 17.5 mins by microPET. The note with it: in vivo.
The nature of data set [16]: Drug level in normal rhesus monkey pons assessed as standard uptake value at 96.3 MBq, iv after 135 mins by microPET. The settings on record: in vivo, 2.25 h.
Data set [17] is described as follows: Drug level in normal rhesus monkey frontal cortex assessed as standard uptake value at 96.3 MBq, iv after 145 mins by microPET. The note with it: in vivo.
Data set [18] can be described thus: Drug level in normal rhesus monkey white matter assessed as standard uptake value at 96.3 MBq, iv after 57.5 mins by microPET. The settings on record: in vivo.
Data set [19] in a line: Drug level in normal rhesus monkey thalamus assessed as standard uptake value at 109.4 MBq, iv after 123 mins by microPET. The settings on record: in vivo, 2.05 h.
The nature of data set [20]: Drug level in normal rhesus monkey cerebellum assessed as standard uptake value at 109.4 MBq, iv after 52.5 mins by microPET. The settings on record: in vivo, 0.875 h. Summed up: (§3)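 One normal rhesus monkey received each tracer via the vena saphena, with 1 day between injections. Dynamic μPET ran 180 min for 18F tracers (5×60 s, 5×120 s, 9×300 s, 12×600 s) and 90 min for the 11C tracer (5×60 s, 5×120 s, 9×300 s, 3×600 s). Filtered back-projection reconstruction (RAMP filter) was used. Time-activity curves were drawn to give regional SUV.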

Data set [21] is described as follows: Drug level in normal rhesus monkey frontal cortex assessed as standard uptake value at 109.4 MBq, iv after 22.5 mins by microPET. The settings on record: in vivo, 0.375 h. Summed up:
as §1

The nature of data set [22]: Drug level in normal rhesus monkey frontal cortex assessed as standard uptake value at 109.4 MBq, iv after 47.5 mins by microPET. The note with it: in vivo. Summed up: as §2
The nature of data set [23]: Drug level in normal rhesus monkey white matter assessed as standard uptake value at 109.4 MBq, iv after 117 mins by microPET. The settings on record: in vivo, 1.95 h.
Data set [24] can be described thus: Drug level in normal rhesus monkey thalamus assessed as standard uptake value at 109.4 MBq, iv after 0.375 mins by microPET. The note with it: in vivo, 22 s.
The nature of data set [25]: Drug level in normal rhesus monkey parietal cortex assessed as standard uptake value at 109.4 MBq, iv after 32.5 mins by microPET. The note with it: in vivo.
The nature of data set [26]: Drug level in normal rhesus monkey cerebellum assessed as standard uptake value at 152.9 MBq, iv after 32.5 mins by microPET. The settings on record: in vivo. Summed up:
(§4)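 Single normal rhesus monkey; tracer given iv via the vena saphena, 1 day apart from the other tracer injections. Dynamic μPET ran 90 min (5×60 s, 5×120 s, 9×300 s, 3×600 s). Images were reconstructed by filtered back projection with a RAMP filter. Regional time-activity curves were expressed as SUV.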

Data set [27] in a line: Drug level in normal rhesus monkey cerebellum assessed as standard uptake value at 152.9 MBq, iv after 37.5 mins by microPET. The settings on record: in vivo, 0.625 h. Summed up: as §3
A short description of data set [28]: Drug level in normal rhesus monkey cerebellum assessed as standard uptake value at 152.9 MBq, iv after 52.5 mins by microPET. The settings on record: in vivo, 0.875 h. Summed up: as §3
Data set [29] can be described thus: Drug level in normal rhesus monkey frontal cortex assessed as standard uptake value at 152.9 MBq, iv after 37.5 mins by microPET. The note with it: in vivo, 0.625 h. Summed up: as §4
Data set [30] can be described thus: Drug level in normal rhesus monkey white matter assessed as standard uptake value at 152.9 MBq, iv after 8 mins by microPET. The settings on record: in vivo.
Data set [31] is described as follows: Drug level in normal rhesus monkey white matter assessed as standard uptake value at 152.9 MBq, iv after 22.5 mins by microPET. The settings on record: in vivo, 0.375 h.
A short description of data set [32]: Drug level in normal rhesus monkey white matter assessed as standard uptake value at 152.9 MBq, iv after 52.5 mins by microPET. The note with it: in vivo, 0.875 h.
Data set [33] in a line: Drug level in normal rhesus monkey thalamus assessed as standard uptake value at 152.9 MBq, iv after 57.5 mins by microPET. The note with it: in vivo.
Data set [34] in a line: Drug level in normal rhesus monkey parietal cortex assessed as standard uptake value at 152.9 MBq, iv after 0.5 mins by microPET. The note with it: in vivo.
Data set [35] is described as follows: Drug level in normal rhesus monkey parietal cortex assessed as standard uptake value at 152.9 MBq, iv after 27.5 mins by microPET. The settings on record: in vivo.
The nature of data set [36]: Drug level in normal rhesus monkey parietal cortex assessed as standard uptake value at 152.9 MBq, iv after 52.5 mins by microPET. The settings on record: in vivo, 0.875 h.

For `CNc1ccc2nc(-c3ccc([18F])cc3)sc2c1`, the SUV in data set [1] is on record as 4.916; in [2], 3.676; in data set [3] it was 3.019; in data set [4], 3.412; in [5], 4.68; in data set [6] it was 2.518. For the same molecule, the SUV in data set [7] is listed as 2.224; in [8] it was 1.883; in data set [9], 3.245; in [10] it was 5.717.

Take `CN(C)c1ccc2nc(-c3ccc([18F])cc3)sc2c1`: the SUV in [11] amounted to 2.3; in [12], 2.25; in data set [13], 2.26; in data set [14], 1.55; in [15], 1.51; in data set [16], 1.92. The figures for the SUV in data set [17] and in [18] were 1.44 and 1.37, respectively.

As for `Nc1ccc2nc(-c3ccc([18F])cc3)sc2c1`, the SUV in data set [19] is recorded as 4.63; in data set [20], 3.38; in data set [21], 5.16; in data set [22], 4.76; in data set [23], 3.71; in data set [24], 0.41. In addition, the SUV in data set [25] was 4.8.

`[11CH3]Nc1ccc(-c2nc3ccc(O)cc3s2)cc1` [PITTSBURGH COMPOUND B]: the SUV in data set [26] stood at 1.143; in [27], 0.996; in data set [28], 0.813; in [29], 0.912; in data set [30] it was 1.421; in [31], 1.229. Moreover, the SUV came to 0.937 in data set [32]; 0.88 in data set [33]; 0.039 in data set [34]; 1.221 in [35]; 0.799 in [36].
